# In article PMC6733178 (ACS Omega, 2019):
# Assays:
# [1] = system: B. subtilis ATCC 6623 (Bs); assay: MIC, broth microdilution with resazurin; type: cell-based; settings: NA = No Activity
# [2] = system: S. aureus ATCC 25923 (Sa); assay: MIC, broth microdilution with resazurin; type: cell-based, Staphylococcus aureus; settings: for MIC: Staphylococcus aureus, ATCC25923, read-out: MIC Values Sa
# In short: (§1)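 CLSI broth microdilution. Strains were grown overnight at 35 °C on TSA or TSA with 5% sheep blood. Colonies were suspended in 0.9% saline to 0.5 McFarland, then diluted 1:100 in Mueller Hinton broth (about 1 × 10^6 CFU/mL). Test compound (2 mg/mL DMSO stock) was serially diluted 1:2 from 50 µg/mL final. Resazurin was added at 8 µg/mL final, and plates were incubated 35 °C for 20–24 h and read visually. MIC is the lowest concentration without the resazurin colour change. Each plate carried untreated, DMSO and antibiotic controls.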
# [3] = system: S. aureus BAA-2312 (Sa12); assay: MIC, broth microdilution with resazurin; type: cell-based, Staphylococcus aureus; settings: for MIC: Staphylococcus aureus, BAA2312, read-out: MIC Values Sa12
# In short: as §1
# [4] = system: S. aureus ATCC 33591 (Sa91); assay: MIC, broth microdilution with resazurin; type: cell-based, Staphylococcus aureus; settings: for MIC: Staphylococcus aureus, ATCC33591, read-out: MIC Values Sa91
# In short: as §1
# [5] = system: S. aureus ATCC 700699 (Sa99); assay: MIC, broth microdilution with resazurin; type: cell-based, Staphylococcus aureus; settings: for MIC: Staphylococcus aureus, ATCC700699, read-out: MIC Values Sa99
# In short: as §1
# [6] = system: S. aureus ATCC 33592 (Sa92); assay: MIC, broth microdilution with resazurin; type: cell-based, Staphylococcus aureus; settings: for MIC: Staphylococcus aureus, ATCC33592, read-out: MIC Values Sa92
# In short: as §1
# [7] = system: human embryonic kidney (HEK293) cell line; assay: In vitro cytotoxicity, resazurin viability; type: cell-based; settings: HEK293, 24 h incubation
# In short: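 HEK293 cells were counted and seeded at 4000 per well. Test compound was serially diluted from 50 µg/mL, added in triplicate, and incubated 24 h. Resazurin (5%) was then added, and plates were incubated 4 and 6 h before reading. Viability was read as fluorescence at 544 nm excitation and 590 nm emission.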
# [8] = system: S. epidermidis 700296 (Se); assay: MIC, broth microdilution with resazurin; type: cell-based; settings: for MIC: Staphylococcus epidermidis, read-out: MIC Values Se
# A. baumannii ATCC 19606 = assay: SYTO-9/propidium iodide; type: cell-based, Acinetobacter baumannii; settings: compared with positive control Colistin 6.25 μg/mL
# [9] = system: tested Gram-positive strains (S. aureus incl. MRSA, S. epidermidis, B. subtilis); assay: MIC summarised in the text over the tested Gram-positive strains; type: cell-based
# [10] = system: A. baumannii ATCC 747 (Ab47); assay: MIC, broth microdilution with resazurin; type: cell-based, Acinetobacter baumannii; settings: for MIC: Acinetobacter baumannii, ATCC747, read-out: MIC Ab47
# In short: as §1
# [11] = system: A. baumannii ATCC 19606 (Type Strain, AB06); assay: MIC, broth microdilution with resazurin; type: cell-based, Acinetobacter baumannii; settings: for MIC: Acinetobacter baumannii, ATCC19606, read-out: MIC Ab06
# In short: as §1
# [12] = system: A. baumannii ATCC BAA-1605 (Ab05); assay: MIC, broth microdilution with resazurin; type: cell-based, Acinetobacter baumannii; settings: NA = No Activity
# In short: as §1
# [13] = system: three strains of A. baumannii; assay: MIC summarised in the text over the three A. baumannii strains; type: cell-based, Acinetobacter baumannii
# In short: as §1
# [14] = antibiotic-resistant strain, NA = No Activity
Compound,MIC [2],IC50 [7],MIC [3],MIC [5],MIC [6],MIC [4],MIC [8],MIC [10],MIC [11],activity against A. baumannii strains (in words) [13],also measured
"4-[4-[(2,2-Dibenzylhydrazino)methyl]-3-(3-fluorophenyl)pyrazol-1-yl]benzoic Acid [Compound 7]",–,–,–,–,–,–,–,–,–,–,"MIC Values Bs [1]: 1.56 µg/mL; MIC Values Sa ([2]; antibiotic susceptible strain, NA = No Activity): 12.5 µg/mL; MIC Values Sa12 [3, 14]: 6.25 µg/mL; MIC Values Sa91 [4, 14]: 6.25 µg/mL; MIC Values Sa99 [5, 14]: 3.125 µg/mL; MIC Values Sa92 [6, 14]: 3.125 µg/mL"
"O=C(O)c1ccc(-n2cc(/C=N/N(c3ccccc3)c3ccccc3)c(-c3ccc(F)cc3)n2)cc1 [Compound 23, 4-[4-[(E)-(Diphenylhydrazono)methyl]-3-(4-fluorophenyl)pyrazol-1-yl]benzoic Acid]",1.56 µg/mL,High IC50 values,3.12 µg/mL,1.56 µg/mL,0.78 µg/mL,–,–,–,–,–,MIC Values Bs ([1]; Table 2): 1.56 µg/mL; MIC Values Se ([8]; NA = No Activity): no activity
"O=C(O)c1ccc(-n2cc(/C=N/N(c3ccccc3)c3ccccc3)c(-c3cccc(F)c3)n2)cc1 [Compound 5, 4-[4-[(E)-(Diphenylhydrazono)methyl]-3-(3-fluorophenyl)pyrazol-1-yl]benzoic Acid]",3.12 µg/mL,High IC50 values,3.12 µg/mL,1.56 µg/mL,0.78 µg/mL,3.12 µg/mL,3.12 µg/mL,–,–,–,–
"CN1CCN(/N=C/c2cn(-c3ccc(C(=O)O)cc3)nc2-c2cccc(F)c2)CC1 [Compound 21, 4-[3-(3-Fluorophenyl)-4-[(E)-(4-methylpiperazin-1-yl)iminomethyl]pyrazol-1-yl]benzoic Acid]",–,–,–,–,–,–,–,–,–,–,membrane disruption ability (ratio of PI to SYTO-9 signals) (A. baumannii ATCC 19606): better membrane disruption ability than the positive control; activity against the tested strains (in words) [9]: completely ceased the activity
Colistin [reference compound],–,–,–,–,–,–,–,–,–,–,MIC Ab47 ([10]; NA = No Activity): 1.56 µg/mL; MIC Ab06 ([11]; NA = No Activity): 3.125 µg/mL; MIC Ab05 [12]: 3.125 µg/mL
"O=C(O)c1ccc(-n2cc(/C=N/Nc3ccc(Br)cc3)c(-c3cccc(F)c3)n2)cc1 [Compound 10, 4-[4-[(E)-[(4-Bromophenyl)hydrazono]methyl]-3-(3-fluorophenyl)pyrazol-1-yl]benzoic Acid]",12.5 µg/mL,–,12.5 µg/mL,6.25 µg/mL,6.25 µg/mL,12.5 µg/mL,12.5 µg/mL,6.25 µg/mL,3.12 µg/mL,moderate activity,–
"O=C(O)c1ccc(-n2cc(/C=N/Nc3cccc(Br)c3)c(-c3cccc(F)c3)n2)cc1 [Compound 9, 4-[4-[(E)-[(3-Bromophenyl)hydrazono]methyl]-3-(3-fluorophenyl)pyrazol-1-yl]benzoic Acid]",12.5 µg/mL,–,12.5 µg/mL,3.12 µg/mL,6.25 µg/mL,12.5 µg/mL,12.5 µg/mL,12.5 µg/mL,6.25 µg/mL,moderate activity,–
"O=C(O)c1ccc(-n2cc(/C=N/Nc3ccc(Cl)cc3Cl)c(-c3cccc(F)c3)n2)cc1 [Compound 12, 4-[4-[(E)-[(2,4-Dichlorophenyl)hydrazono]methyl]-3-(3-fluorophenyl)pyrazol-1-yl]benzoic Acid]",3.12 µg/mL,High IC50 values,3.12 µg/mL,0.78 µg/mL,0.39 µg/mL,3.12 µg/mL,3.12 µg/mL,–,–,–,–
"O=C(O)c1ccc(-n2cc(/C=N/Nc3cccc(Cl)c3)c(-c3cccc(F)c3)n2)cc1 [Compound 8, 4-[4-[(E)-[(3-Chlorophenyl)hydrazono]methyl]-3-(3-fluorophenyl)pyrazol-1-yl]benzoic Acid]",6.25 µg/mL,–,12.5 µg/mL,3.12 µg/mL,6.25 µg/mL,12.5 µg/mL,12.5 µg/mL,12.5 µg/mL,6.25 µg/mL,moderate activity,–
"CN(/N=C/c1cn(-c2ccc(C(=O)O)cc2)nc1-c1ccc(F)cc1)c1ccccc1 [Compound 22, 4-[3-(4-Fluorophenyl)-4-[(E)-[methyl(phenyl)hydrazono]methyl]pyrazol-1-yl]benzoic Acid]",12.5 µg/mL,–,–,12.5 µg/mL,6.25 µg/mL,12.5 µg/mL,12.5 µg/mL,–,–,–,membrane disruption ability (ratio of PI to SYTO-9 signals) (A. baumannii ATCC 19606): better membrane disruption ability than the positive control; activity against the tested strains (in words) [9]: moderate activity
